In the library only some 0.86% were active in any assay of this set; here they are far more common.
MLL AF4-AF9 inh – inhibitors of AF4 peptide binding to AF9, primary screen, biochemical, AlphaScreen, biotin-AF4 peptide, FLAG-AF9, single point; Protein AF-9 (Homo sapiens), P42568; inhibition, % at 10 µM; hit rate 0.47% among 350,000; AID 651704, 2012;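 active = every replicate reaching a set inhibition limit, whatever the replicate mean, cut at about 25% in these data; inconclusive = mean inhibition reaches that limit but some replicates miss it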;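 also: 0% = plate neutral control median and 100% = total signal loss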
ERAP1 HTS inh – human ERAP1 aminopeptidase inhibitors, primary screen, biochemical, single point, plate reader; inhibition, % at 10.7 µM; recombinant ERAP1, Leu-AMC fluorescence, 60 min; AID 652197, 2013; hit rate 0.15% among 340,000; Endoplasmic reticulum aminopeptidase 1 (Homo sapiens), Q9NZ08;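 active = mean replicate inhibition of at least 30%, or all replicates individually reaching that 30% level; inactive = mean below 30% and not every replicate reaching it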;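 also: 0% = neutral control wells and 100% = L-leucinethiol positive control wells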
S100A4 inh HTS – inhibitors of S100A4-myosin IIA peptide binding, primary screen, biochemical, fluorescence polarization, TAMRA-MyoIIA peptide; AID 652163, 2013; hit rate 0.14% among 360,000; inhibition, % at 10.7 µM;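 active = mean inhibition of at least 70% across replicates, with every replicate also reaching that level; inconclusive = mean inhibition reaches 70% but some replicates fall short; inactive = mean inhibition below 70%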
Target sequence (P26447 whole entry, looked up): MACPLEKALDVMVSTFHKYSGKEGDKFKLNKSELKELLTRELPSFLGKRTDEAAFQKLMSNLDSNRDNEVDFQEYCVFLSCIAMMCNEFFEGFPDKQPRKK
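assay system = human S100A4 monomer with TAMRA-labelled myosin IIA peptide | also added = labelled myosin peptide probe, 5 nM | incubation = 5 min between mix addition and reading | control set = DMSO and TFP controls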
Rtt109 Vps75 – inhibitors of C. albicans Rtt109/Vps75 HAT, primary screen, biochemical, ThioGlo CoA-SH fluorescence, plate reader | Histone acetyltransferase RTT109 (Candida albicans (strain SC5314 / ATCC MYA-2876)), … | hit rate 0.16% among 330,000 | purified Rtt109/Vps75, 4 h | inhibition, % at 34.9 µM;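 active = inhibition of at least 50% in every replicate; inconclusive = best replicate reaches 50% inhibition but some replicates fall short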
Target sequence (Q5AAJ8 whole entry, looked up): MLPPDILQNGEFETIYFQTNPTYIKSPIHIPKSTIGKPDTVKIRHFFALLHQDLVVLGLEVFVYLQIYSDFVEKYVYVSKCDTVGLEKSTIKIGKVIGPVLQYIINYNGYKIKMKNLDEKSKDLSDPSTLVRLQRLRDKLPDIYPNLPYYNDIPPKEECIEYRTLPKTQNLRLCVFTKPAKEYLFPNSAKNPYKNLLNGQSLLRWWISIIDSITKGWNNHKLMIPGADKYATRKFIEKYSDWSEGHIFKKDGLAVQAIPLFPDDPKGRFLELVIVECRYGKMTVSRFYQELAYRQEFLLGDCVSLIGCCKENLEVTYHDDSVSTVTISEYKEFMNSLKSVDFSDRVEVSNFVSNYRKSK
miR-122 sensor – miR-122 Renilla sensor signal increase in Huh7, primary screen, miR-122 inhibitor project, cell-based, single point, plate reader; hit rate 0.3% among 340,000; AID 602342, 2012; Huh7 miR-122 Renilla luciferase sensor, 48 h; neutral wells = 0, positive control = 100; activation (reporter increase), % at 12.5 µM;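 active = mean replicate activation score at least 90 and every replicate individually at or above 90; inconclusive = only one of the two criteria met; inactive = neither criterion met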;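 also: higher luciferase means less miR-122 activity so hits act as miR-122 inhibitors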
The depositor's hits bear a star; u = inconclusive; x = no result given; [ ] = remark or other dose.

SMILES | MLL AF4-AF9 inh | ERAP1 HTS inh | S100A4 inh HTS | Rtt109 Vps75 | miR-122 sensor
COc1cccc(CN2CC3(C2)CN(C(=O)C2CC2)[C@H](CO)c2c3c3ccc(OC)cc3n2C)c1 | 27* | x | x | x | x
O=C(C[C@H]1C[C@H]2c3cc(NC(=O)Cc4ccncc4)ccc3O[C@H]2[C@@H](CO)O1)NCc1ccccc1 | -1 | 1 | -11 | x | 1[16.7 µM]
O=c1ccc2cc3c([nH]c4ccc(Br)cc43)oc-2c1O | x | x | x | 129* | -4
O=C(COc1ccc2ccc(=O)oc2c1)Nc1ccc(CCO)cc1 | 0 | -2 | -4 | -1 | 2
CCCC#Cc1ccc2c(c1)O[C@H](CN(C)Cc1ccc3c(c1)OCO3)[C@H](C)CN([C@@H](C)CO)S2(=O)=O | 4 | 0 | 36 | x | -4[16.7 µM]
COCC(=O)N1[C@@H]2Cn3c(ccc(/C=C/c4ccccc4)c3=O)[C@H]1[C@@H](C(=O)N1CCOCC1)[C@@H]2CO | 3 | 128* | -51 | x | x
O=C(NC(c1ccc(F)cc1)c1ccc2ccccc2n1)C1CCN(Cc2ccc3ccccc3n2)CC1 (stereo unspecified) | 1 | 5 | -2 | x | -7
COc1ccc(N2C(S)=C(C#N)C(=O)NC2c2ccco2)cc1 (stereo unspecified) | x | x | x | 63* | x
C[C@@H]1CN([C@@H](C)CO)S(=O)(=O)c2ccc(-c3cccnc3)cc2O[C@H]1CN(C)C(=O)C1CCCCC1 | 2 | 0 | -5 | x | 13[16.7 µM]
CN(C)C(=O)c1ccc(-c2ccc(C3[C@H]4CNC[C@@H]3N4C(=O)NC3CCCC3)cc2)cc1 (stereo partly specified) | 9 | 0 | -2 | x | x
C[C@@H]1CN([C@@H](C)CO)C(=O)c2cc(NS(=O)(=O)c3cn(C)cn3)ccc2O[C@@H](C)CCCCO[C@H]1CN(C)C(=O)CCC(F)(F)F | 1 | 0 | -48 | x | 12[16.7 µM]
Cc1ccnc(Nc2nc(-c3ccc(O)c(O)c3)cs2)c1 | 41* | 0 | 0 | -2 | -26
C[C@H](CO)N1C[C@H](C)[C@H](CN(C)S(=O)(=O)c2ccc(F)cc2)Oc2c(NC(=O)c3cnccn3)cccc2C1=O | -5 | -2 | 1 | x | -3[16.7 µM]
CC1CCC(C(C)C)C(OC(=O)Cn2c(-c3ccc(Br)cc3)[n+](C)c3ccccc32)C1 (stereo unspecified) | 14 | 20 | 0 | u | -2
COc1ccc2c3c(n(C)c2c1)[C@@H](CO)N(C(=O)Nc1ccc(F)cc1)CC31CN(Cc2cccnc2)C1 | 27* | 2 | 9 | x | x
CCCC(=O)N1CCC2(CC1)CN(C(=O)COC)[C@@H](CO)c1c2c2ccc(OC)cc2n1C | -2 | 1 | -10 | x | x
Cc1[nH]c(=O)[nH]c1C(=O)CCCCC(=O)O | 73* | -2 | 2 | 3 | -3
CC=Cc1ccc2n(c1=O)C[C@@H]1[C@@H](CO)[C@H](C(=O)N(C)C)N(CC3CC3)[C@H]21 (mixture of isomers) | -1 | 1 | 4 | x | -7[16.7 µM]
COc1cc(SC#N)ccc1N=Cc1c(C)[nH]n(-c2ccc(C)c(C)c2)c1=O | -8 | -2 | 5 | 56* | -1
CC(=O)Nc1c(C(=O)NCc2ccccc2)nnn1Cc1ccccc1 | x | x | x | 3 | 1
Cn1cnc(C(=O)N2CCN(C(=O)OC(C)(C)C)CC2)c1C(=O)N1CCN(C(=O)OC(C)(C)C)CC1 | -6 | 106* | -5 | 3 | -6
O=C(c1cccc(F)c1)N1CC2(C1)[C@H](c1ccccc1)[C@H](CO)N2C(=O)C1CC1 | -3 | 1 | 5 | x | x
CCN(CC)Cc1c(C(=O)N/N=C(\C)c2ccncc2)nnn1-c1nonc1N | 43* | 0 | -1 | -2 | x
Cc1nc2ccccc2n1CC(=O)NC1CCCC1 | 0 | -6 | 5 | 51* | x
O=S(=O)(NN1CCOCC1)c1ccc(Br)cc1 | -10 | -2 | 1 | 53* | -3
SMILES | MLL AF4-AF9 inh | ERAP1 HTS inh | S100A4 inh HTS | Rtt109 Vps75 | miR-122 sensor
O=C(Cc1cccs1)Nc1ccc(S(=O)(=O)N2CCCCC2)cc1 | x | x | x | 11 | 132*
CC(C)(C)c1ccc(C(=O)CC(Sc2ccc(Cl)cc2)C(=O)O)cc1 (stereo unspecified) | -4 | 4 | -6 | 126* | x
Cc1ccc(CNC(=O)Cn2cnc(C(=O)Nc3ccc(C)c(C)c3)n2)o1 | 0 | 0 | 76* | -2 | -3
OCCN1CCN(CCCN2c3ccccc3Sc3ccc(C(F)(F)F)cc32)CC1 | 18 | 23 | 2 | -3 | -3
Cc1ccc2sc(NNC(=O)C3=COCCO3)nc2c1C | -6 | 0 | -1 | 59* | x
COc1ccc(S(=O)(=O)NC2CCCCC2)cc1C | -1 | 11 | -30 | 5 | 137*
C[C@H]1CN([C@@H](C)CO)C(=O)Cc2cc(N(C)C)ccc2O[C@H]1CN(C)Cc1ccc(Oc2ccccc2)cc1 | 48* | -2 | 4 | x | -6[16.7 µM]
O=C(CN(Cc1cccs1)S(=O)(=O)c1ccc(S(=O)(=O)NC2CCCCC2)cc1)Nc1ccccc1 | x | x | x | -3 | 132*
Cc1cc(C)n2nc(C(=O)Nc3ccc(N4CCOCC4)cc3)nc2n1 | x | 59* | -4 | -13 | -1
C[C@@H]1CN([C@@H](C)CO)C(=O)c2cccc(NC(=O)c3ccncc3)c2O[C@@H]1CN(C)Cc1ccc(Cl)c(Cl)c1 | 0 | 0 | -14 | x | -4[16.7 µM]
CCCNC(=O)C[C@@H]1C[C@H]2c3cc(NS(C)(=O)=O)ccc3O[C@H]2[C@@H](CO)O1 | -5 | 2 | 2 | x | 4[16.7 µM]
Cc1ccc(C)c(S(=O)(=O)NCC(c2ccc3c(c2)OCO3)N2CCOCC2)c1 (stereo unspecified) | 0 | 0 | 1 | 1 | 101*
O=C(NC[C@@H]1CC[C@@H]2[C@@H](CN2Cc2nccs2)O1)C1CCC1 | -2 | 2 | -2 | x | x
CCOc1ccc(Br)cc1S(=O)(=O)NC1CCCC1 | 1 | -2 | -1 | -4 | 93*
CN1C=C/C(=C\c2cc[n+](C)c3ccccc23)c2ccccc21 | 56* | 80* | 0 | -16 | 0

High-throughput results (PubChem BioAssay)
